Results reported in PMC10996840 (RSC Advances, 2024).
Several values for one entry are separate records, joined by “and”; a condition that tells them apart may be missing. Equal values may be shown once. Read-outs that look alike come from different tables or passages of the source.

Tests used:
MCF-10A cells = experiment: MTT cytotoxicity assay against normal MCF-10A cells; type: cell-based; conditions: for IC50: Homo sapiens, MCF-10A, read-out: IC50 ± SD MCF-10A; for IC50 ± SD MCF-10A: MTT assay, normal MCF-10A cells, mean ± SD, n = 3
Summary of the method: (§1)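 Cells kept in RPMI-1640 with L-glutamine at 37 °C under 5% CO2. Plated at 5 × 10^4 cells per well in triplicate. Next day they received test compound at 0.01, 0.1, 1, 10 and 100 μM. Viability read by MTT. IC50 came from a nonlinear dose–response fit of % viability against concentration.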

PIM-1 kinase [1] = target: T1, PIM-1 kinase (Homo sapiens, UniProt P11309); experiment: PIM-1 kinase inhibitory assay; type: biochemical; conditions: for % of PIM-1 inhibition: concentration not given
HepG2 cells = experiment: MTT cytotoxicity assay against HepG2 cells; type: cell-based, human
Summary of the method: as §1

[2] = system: P53, Bax, caspases-3,8,9, Bcl-2 and PIM-1 gene expression in MCF-7 cells; experiment: RT-PCR of apoptosis-related genes; type: cell-based, human; conditions: MCF-7, IC50 = 0.57 μM, 48 h, normalized to β-actin, control = 1
Summary of the method: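 MCF-7 cells treated with test compound for 48 h, then taken for RT-PCR of apoptosis-related genes. Ct values were normalised to β-actin to give relative expression as fold change versus untreated control (set to 1). Values average three independent runs.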

MCF-7 cells [3] = experiment: DNA content flow cytometry cell cycle analysis; type: cell-based, human; conditions: MCF-7 cells treated at IC50 = 0.57 μM, 48 h
MCF-7 cells [4] = experiment: Annexin V/PI staining flow cytometry; type: cell-based, human; conditions: MCF-7 cells treated at IC50 = 0.57 μM, 48 h
Summary of the method: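 MCF-7 cells seeded at 3–5 × 10^5 per well, incubated overnight, then exposed to test compound for 48 h. Supernatant and cells collected and rinsed in ice-cold PBS. Resuspended in annexin binding buffer (CaCl2, NaCl, Hepes/NaOH, pH 7.4) with annexin V-FITC (1:100) and PI (10 μg mL−1), kept 30 min in the dark, then analysed on a FACSCalibur flow cytometer.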

PIM-1 kinase [5] = target: T1, PIM-1 kinase; conditions: read-out: IC50 ± SD PIM-1 kinase inhibition; previously reported value ref 32; cited from earlier work
[6] = read-out: IC50 ± SD HepG2, MTT assay, liver cancer HepG2 cells, mean ± SD, n = 3

T1 sequence (P11309 whole entry): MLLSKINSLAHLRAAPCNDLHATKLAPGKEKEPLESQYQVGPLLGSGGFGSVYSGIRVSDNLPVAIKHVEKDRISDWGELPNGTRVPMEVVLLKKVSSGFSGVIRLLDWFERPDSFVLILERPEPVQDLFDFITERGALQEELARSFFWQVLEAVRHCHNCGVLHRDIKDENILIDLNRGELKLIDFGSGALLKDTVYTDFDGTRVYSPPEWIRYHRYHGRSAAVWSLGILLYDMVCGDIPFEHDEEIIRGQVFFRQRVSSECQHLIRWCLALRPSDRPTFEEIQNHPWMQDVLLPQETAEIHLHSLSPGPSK

## N#Cc1c(-c2ccc(Cl)cc2)c2c(=O)[nH]c(=S)[nH]c2n(C2CCCCC2)c1=O [Compound 10, 5-(4-Chlorophenyl)-8-cyclohexyl-4,7-dioxo-2-thioxo-1,2,3,4,7,8-hexahydropyrido[2,3-d]pyrimidine-6-carbonitrile]
MCF-10A cells
  IC50: ≥ 50 µM
  IC50 ± SD MCF-10A: non-toxic
PIM-1 kinase [1]
  IC50: 17.2 ± 0.2 nM
  % of PIM-1 inhibition: 94.6 ± 2.1%

## CN[C@@H]1C[C@H]2O[C@@](C)([C@@H]1OC)n1c3ccccc3c3c4c(c5c6ccccc6n2c5c31)C(=O)NC4 [Staurosporine, reference compound]
HepG2 cells; Homo sapiens, HepG2, read-out: IC50 ± SD HepG2
  IC50: 5.07 ± 0.36 µM

## N#Cc1c(-c2ccc(Cl)cc2)c2c(=O)[nH]nnc2n(C2CCCCC2)c1=O [Compound 11, 5-(4-Chlorophenyl)-8-cyclohexyl-4,7-dioxo-3,4,7,8-tetrahydropyrido[2,3-d][1,2,3]triazine-6-carbonitrile]
MCF-10A cells
  IC50: ≥ 50 µM
  IC50 ± SD MCF-10A: non-toxic
PIM-1 kinase [1]
  IC50: 21.4 ± 0.24 nM
  % of PIM-1 inhibition: 92.1 ± 1.9%

## N#Cc1c(-c2ccc(Cl)cc2)c2c(=O)[nH]c(-c3ccc(Cl)cc3Cl)nc2n(C2CCCCC2)c1=O [Compound 4, 5-(4-Chlorophenyl)-8-cyclohexyl-2-(2,4-dichlorophenyl)-4,7-dioxo-3,4,7,8-tetrahydropyrido[2,3-d]pyrimidine-6-carbonitrile]
[2]
  Bax gene expression fold change: 6.7 fold
  Bcl-2 gene expression fold change: 0.11 fold
  P53 gene expression fold change: 7.9 fold
  PIM-1 gene expression fold change: 0.31 fold
  caspase-3 gene expression fold change: 11.2 fold
  caspase-8 gene expression fold change: 1.23 fold
  caspase-9 gene expression fold change: 8.9 fold
HepG2 cells; [6]
  IC50: 1.13 ± 0.19 µM
MCF-7 cells [3]; control 18.86%
  cell population at G2/M phase: 4.47%
MCF-7 cells [3]; control 48.37%
  cell population at G1 phase: 56.36%
MCF-7 cells [4]
  early apoptosis (Q4): 22.11%
  increase of cell apoptosis versus untreated control: 58.29 fold and 58.3 fold
  late apoptosis (Q2): 14.03%
MCF-7 cells [4]; untreated control 0.62%
  total apoptosis: 36.14%
MCF-10A cells
  IC50: 47.6 ± 3.1 µM
  IC50 ± SD MCF-10A: non-toxic
PIM-1 kinase [1]
  IC50: 11.4 ± 0.13 nM
  % of PIM-1 inhibition: 97.8 ± 1.8%

## N[C@H]1CC[C@H](Nc2nc(Nc3cccc(C(F)(F)F)c3)c3c(=O)[nH]ccc3n2)CC1 [SKI-O-068]
PIM-1 kinase [5]
  IC50: 123 ± 14 nM

## N#Cc1c(-c2ccc(Cl)cc2)c2c(=O)[nH]c(CCl)nc2n(C2CCCCC2)c1=O [Compound 6, 2-(Chloromethyl)-5-(4-chlorophenyl)-8-cyclohexyl-4,7-dioxo-3,4,7,8-tetrahydropyrido[2,3-d]pyrimidine-6-carbonitrile]
MCF-10A cells
  IC50: 43.5 ± 2.9 µM
  IC50 ± SD MCF-10A: non-toxic
PIM-1 kinase [1]
  IC50: 34.6 ± 0.18 nM
  % of PIM-1 inhibition: 89.6 ± 2.1%

## N#Cc1c(-c2ccc(Cl)cc2)c2c(=O)[nH]cnc2n(C2CCCCC2)c1=O [Compound 9, 5-(4-Chlorophenyl)-8-cyclohexyl-4,7-dioxo-3,4,7,8-tetrahydropyrido[2,3-d]pyrimidine-6-carbonitrile]
HepG2 cells; [6]
  IC50: 4.6 ± 0.34 µM
